Values belong to the compound of their own block, whether it stands above or below them. Activity calls are given as the source filed them. The calls are words filed in the database; no cut-off is given here.
Tests used:
[1] = molecular target: Vascular endothelial growth factor receptor 2 (Homo sapiens) (UniProt P35968); experiment: Inhibition of human VEGFR2 (787 to 1253 residues) expressed in mammalian expression system assessed as enzyme activity at 10 uM by KINOMEScan assay relative to control; set-up: scale not given: the % may be the effect or the level left
Vascular endothelial growth factor receptor 2 (Homo sapiens), sequence (P35968 whole entry, the tested form may be a part): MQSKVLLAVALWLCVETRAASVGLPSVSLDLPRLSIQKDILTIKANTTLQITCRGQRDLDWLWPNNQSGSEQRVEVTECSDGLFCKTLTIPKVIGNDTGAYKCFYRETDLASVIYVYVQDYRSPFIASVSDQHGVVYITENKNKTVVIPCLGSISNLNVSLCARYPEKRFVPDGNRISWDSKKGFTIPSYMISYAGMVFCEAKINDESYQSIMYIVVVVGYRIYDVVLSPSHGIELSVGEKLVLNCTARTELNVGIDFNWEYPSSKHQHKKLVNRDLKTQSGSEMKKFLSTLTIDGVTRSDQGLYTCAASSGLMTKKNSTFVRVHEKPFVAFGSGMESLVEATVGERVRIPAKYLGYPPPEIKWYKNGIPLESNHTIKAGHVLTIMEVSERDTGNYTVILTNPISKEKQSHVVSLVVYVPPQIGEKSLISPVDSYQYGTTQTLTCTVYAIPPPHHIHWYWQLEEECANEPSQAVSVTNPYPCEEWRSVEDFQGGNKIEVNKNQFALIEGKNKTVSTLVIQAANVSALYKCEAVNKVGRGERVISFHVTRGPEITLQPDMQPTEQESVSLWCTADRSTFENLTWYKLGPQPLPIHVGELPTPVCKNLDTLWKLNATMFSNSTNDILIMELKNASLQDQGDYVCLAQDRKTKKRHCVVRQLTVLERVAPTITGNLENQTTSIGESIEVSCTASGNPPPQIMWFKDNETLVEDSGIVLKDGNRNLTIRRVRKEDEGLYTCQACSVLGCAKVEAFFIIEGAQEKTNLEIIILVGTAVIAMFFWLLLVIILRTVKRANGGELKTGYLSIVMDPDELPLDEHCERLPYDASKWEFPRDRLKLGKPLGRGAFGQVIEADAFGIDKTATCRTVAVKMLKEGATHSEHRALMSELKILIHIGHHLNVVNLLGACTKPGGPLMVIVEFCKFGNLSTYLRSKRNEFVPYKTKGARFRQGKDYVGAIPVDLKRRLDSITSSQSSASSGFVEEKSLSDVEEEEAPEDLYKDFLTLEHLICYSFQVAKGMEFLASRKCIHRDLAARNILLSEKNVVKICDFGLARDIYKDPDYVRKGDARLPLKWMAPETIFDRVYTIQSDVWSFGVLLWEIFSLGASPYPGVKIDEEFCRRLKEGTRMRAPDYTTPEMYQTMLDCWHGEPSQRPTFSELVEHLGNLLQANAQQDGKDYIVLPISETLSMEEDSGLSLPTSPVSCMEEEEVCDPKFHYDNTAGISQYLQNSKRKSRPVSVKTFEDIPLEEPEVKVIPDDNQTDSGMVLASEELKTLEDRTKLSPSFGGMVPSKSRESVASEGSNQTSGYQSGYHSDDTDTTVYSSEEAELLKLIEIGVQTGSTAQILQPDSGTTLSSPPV
Method in brief: (§1)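 In vitro ATP-site competition binding assay across a panel of 456 kinases, with compound tested at 1 and 10 μM.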

[2] = molecular target: Receptor-type tyrosine-protein kinase FLT3 (Homo sapiens) (UniProt P36888); experiment: Inhibition of human FLT3 (592 to 969 residues) expressed in bacterial expression system assessed as enzyme activity at 10 uM by KINOMEScan assay relative to control; set-up: scale not given: the % may be the effect or the level left; method in brief: as §1
[3] = molecular target: Serine/threonine-protein kinase RIO3 (Homo sapiens) (UniProt O14730); experiment: Inhibition of full length human RIOK3 (1 to 519 residues) expressed in bacterial expression system assessed as enzyme activity at 10 uM by KINOMEScan assay relative to control; set-up: scale not given: the % may be the effect or the level left
Method in brief: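 In vitro ATP-site competition binding assay (KinomeScan) across a panel of 456 kinases. Compound was tested at 1 and 10 μM. The read-out is the binding inhibition score relative to control.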

[4] = molecular target: T1, 80S Ribosome (Homo sapiens) (UniProt P08865+P42677+P62753+P15880+P23396+P61247+P62701+P22090+P46782+P62081+P62241+P46781+P46783+P62280+P25398+P62277+P62263+P62841+P62244+P62249+P08708+P62269+P39019+P60866+P63220+P62266+P62847+P62851+P62854+P62979+P62857+P62273+P62861+P39023+P36578+P46777+Q02878+P18124+P62424+P62917+P32969+P27635+P62906+P62913+P30050+P26373+P40429+P50914+P61313+P18621+Q07020+Q02543+P84098+P46778+P35268+P62829+P62750+P83731+P61254+P61353+P46776+P46779+P47914+P62888+P62899+P62910+P49207+P42766+P18077+Q9Y3U8+P83881+P61927+P61513+P63173+P62891+P62945+P05388+P05386); experiment: Binding affinity to RPL27 in human NCI-H23 cells at 1 uM by mass spectrometry based pull down assay; type: cell-based
[5] = molecular target: Transforming growth factor-beta-induced protein ig-h3 (Homo sapiens) (UniProt Q15582); experiment: Binding affinity to TGFBI in human NCI-H358 cells at 1 uM by mass spectrometry based pull down assay; type: cell-based
[6] = molecular target: Dynamin-binding protein (Homo sapiens) (UniProt Q6XZF7); experiment: Binding affinity to DNMBP in human NCI-H23 cells at 1 uM by mass spectrometry based pull down assay; type: cell-based
[7] = molecular target: Calponin-2 (Homo sapiens) (UniProt Q99439); experiment: Binding affinity to CNN2 in human NCI-H358 cells at 1 uM by mass spectrometry based pull down assay; type: cell-based
Calponin-2 (Homo sapiens), sequence (Q99439 whole entry): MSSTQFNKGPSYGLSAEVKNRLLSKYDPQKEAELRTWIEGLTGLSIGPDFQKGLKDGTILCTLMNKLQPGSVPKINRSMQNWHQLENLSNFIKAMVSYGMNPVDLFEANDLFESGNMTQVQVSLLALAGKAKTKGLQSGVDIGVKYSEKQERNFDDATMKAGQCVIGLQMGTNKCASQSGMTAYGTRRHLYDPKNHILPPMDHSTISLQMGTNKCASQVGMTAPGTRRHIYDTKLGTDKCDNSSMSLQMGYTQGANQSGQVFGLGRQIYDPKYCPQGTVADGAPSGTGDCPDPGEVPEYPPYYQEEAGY

[8] = molecular target: Kinesin-like protein KIF1A (Homo sapiens) (UniProt Q12756); experiment: Binding affinity to KIF1A in human NCI-H23 cells at 1 uM by mass spectrometry based pull down assay; type: cell-based
Kinesin-like protein KIF1A (Homo sapiens), sequence (Q12756 whole entry): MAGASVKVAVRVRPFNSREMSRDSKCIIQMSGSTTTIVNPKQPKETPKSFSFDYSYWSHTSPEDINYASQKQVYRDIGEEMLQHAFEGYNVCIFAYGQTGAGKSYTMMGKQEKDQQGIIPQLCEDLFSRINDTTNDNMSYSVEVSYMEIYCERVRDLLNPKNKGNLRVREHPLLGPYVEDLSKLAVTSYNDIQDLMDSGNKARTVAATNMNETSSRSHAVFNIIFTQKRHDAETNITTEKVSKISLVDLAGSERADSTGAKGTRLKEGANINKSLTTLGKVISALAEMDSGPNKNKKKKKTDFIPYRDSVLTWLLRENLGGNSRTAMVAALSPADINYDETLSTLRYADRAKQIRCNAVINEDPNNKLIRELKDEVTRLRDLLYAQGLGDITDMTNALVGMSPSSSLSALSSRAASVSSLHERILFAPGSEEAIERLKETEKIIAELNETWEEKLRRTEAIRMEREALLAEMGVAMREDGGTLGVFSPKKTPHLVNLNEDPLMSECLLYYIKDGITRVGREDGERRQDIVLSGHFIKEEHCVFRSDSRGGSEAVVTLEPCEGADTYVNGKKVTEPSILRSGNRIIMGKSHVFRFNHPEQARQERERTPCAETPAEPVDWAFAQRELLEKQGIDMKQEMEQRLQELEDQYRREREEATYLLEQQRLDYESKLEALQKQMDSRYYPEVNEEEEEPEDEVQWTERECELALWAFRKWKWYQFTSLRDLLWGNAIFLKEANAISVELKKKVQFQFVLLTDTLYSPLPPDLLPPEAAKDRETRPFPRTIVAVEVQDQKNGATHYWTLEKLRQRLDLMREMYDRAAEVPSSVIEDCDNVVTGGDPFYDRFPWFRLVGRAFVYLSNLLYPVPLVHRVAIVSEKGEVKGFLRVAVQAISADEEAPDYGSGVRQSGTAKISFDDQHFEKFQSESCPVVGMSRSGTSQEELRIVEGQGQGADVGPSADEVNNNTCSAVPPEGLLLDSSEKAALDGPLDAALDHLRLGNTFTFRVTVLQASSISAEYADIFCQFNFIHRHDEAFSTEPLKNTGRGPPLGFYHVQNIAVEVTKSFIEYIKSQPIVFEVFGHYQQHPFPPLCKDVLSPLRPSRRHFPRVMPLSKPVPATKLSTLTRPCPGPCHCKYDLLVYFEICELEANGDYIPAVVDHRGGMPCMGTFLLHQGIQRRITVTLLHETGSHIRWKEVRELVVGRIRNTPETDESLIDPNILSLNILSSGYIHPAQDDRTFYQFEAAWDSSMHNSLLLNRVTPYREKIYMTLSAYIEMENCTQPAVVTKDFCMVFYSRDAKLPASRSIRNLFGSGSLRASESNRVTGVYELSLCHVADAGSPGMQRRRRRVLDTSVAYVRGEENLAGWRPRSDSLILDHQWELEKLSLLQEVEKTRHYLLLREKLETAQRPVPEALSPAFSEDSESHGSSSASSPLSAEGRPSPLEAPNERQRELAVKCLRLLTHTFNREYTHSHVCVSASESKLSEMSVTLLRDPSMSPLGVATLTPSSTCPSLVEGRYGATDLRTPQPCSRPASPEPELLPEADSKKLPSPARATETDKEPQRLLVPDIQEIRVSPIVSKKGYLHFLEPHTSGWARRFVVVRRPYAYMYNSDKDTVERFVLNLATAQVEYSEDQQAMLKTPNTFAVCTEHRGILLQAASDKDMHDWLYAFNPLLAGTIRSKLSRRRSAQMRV

[9] = molecular target: Protein SET (Homo sapiens) (UniProt Q01105); experiment: Binding affinity to SET in human NCI-H358 cells at 1 uM by mass spectrometry based pull down assay; type: cell-based
Protein SET (Homo sapiens), sequence (Q01105 whole entry): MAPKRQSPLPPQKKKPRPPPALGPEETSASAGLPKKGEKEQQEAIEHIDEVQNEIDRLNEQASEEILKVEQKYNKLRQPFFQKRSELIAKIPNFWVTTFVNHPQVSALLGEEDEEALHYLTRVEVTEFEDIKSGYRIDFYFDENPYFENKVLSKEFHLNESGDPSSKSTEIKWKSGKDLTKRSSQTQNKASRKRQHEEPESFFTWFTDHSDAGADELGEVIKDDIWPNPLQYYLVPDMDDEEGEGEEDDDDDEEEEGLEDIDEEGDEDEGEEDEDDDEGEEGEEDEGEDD

[10] = molecular target: T1, 80S Ribosome (Homo sapiens); experiment: Binding affinity to RPS9 in human NCI-H358 cells at 1 uM by mass spectrometry based pull down assay; type: cell-based
[11] = molecular target: Alkyldihydroxyacetonephosphate synthase, peroxisomal (Homo sapiens) (UniProt O00116); experiment: Binding affinity to AGPS in human NCI-H23 cells at 1 uM by mass spectrometry based pull down assay; type: cell-based
Method in brief: (§2)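 NCI-H23 or NCI-H358 cells were grown and lysed. Lysates were incubated overnight at 4 °C with 1 μM biotinylated covalent probe or DMSO, then pulled down on streptavidin beads. Proteins were run on polyacrylamide gels and stained with Coomassie. Bands were excised, digested and identified by mass spectrometry.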

[12] = molecular target: T2, Aurora kinase A (Homo sapiens) (UniProt O14965); experiment: Binding affinity to AURKA in human NCI-H23 cells at 1 uM by mass spectrometry based pull down assay; type: cell-based
T2 sequence (whole entry): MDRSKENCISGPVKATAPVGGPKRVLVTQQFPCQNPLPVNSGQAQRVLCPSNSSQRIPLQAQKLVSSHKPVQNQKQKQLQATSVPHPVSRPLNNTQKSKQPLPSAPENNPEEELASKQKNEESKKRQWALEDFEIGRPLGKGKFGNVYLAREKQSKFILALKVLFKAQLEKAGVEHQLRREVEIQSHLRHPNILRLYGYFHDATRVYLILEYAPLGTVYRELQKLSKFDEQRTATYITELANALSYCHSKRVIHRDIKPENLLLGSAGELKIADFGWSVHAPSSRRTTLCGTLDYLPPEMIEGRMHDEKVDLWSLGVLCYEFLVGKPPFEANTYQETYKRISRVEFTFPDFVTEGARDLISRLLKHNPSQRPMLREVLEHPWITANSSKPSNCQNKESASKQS

[13] = molecular target: Aldehyde dehydrogenase X, mitochondrial (Homo sapiens) (UniProt P30837); experiment: Binding affinity to ALDH1B1 in human NCI-H358 cells at 1 uM by mass spectrometry based pull down assay; type: cell-based; method in brief: as §2
[14] = molecular target: Glycogen synthase kinase-3 alpha (Homo sapiens) (UniProt P49840); experiment: Binding affinity to GSK3A in human NCI-H23 cells at 1 uM by mass spectrometry based pull down assay; type: cell-based
Glycogen synthase kinase-3 alpha (Homo sapiens), sequence (P49840 2-483 limits assumed): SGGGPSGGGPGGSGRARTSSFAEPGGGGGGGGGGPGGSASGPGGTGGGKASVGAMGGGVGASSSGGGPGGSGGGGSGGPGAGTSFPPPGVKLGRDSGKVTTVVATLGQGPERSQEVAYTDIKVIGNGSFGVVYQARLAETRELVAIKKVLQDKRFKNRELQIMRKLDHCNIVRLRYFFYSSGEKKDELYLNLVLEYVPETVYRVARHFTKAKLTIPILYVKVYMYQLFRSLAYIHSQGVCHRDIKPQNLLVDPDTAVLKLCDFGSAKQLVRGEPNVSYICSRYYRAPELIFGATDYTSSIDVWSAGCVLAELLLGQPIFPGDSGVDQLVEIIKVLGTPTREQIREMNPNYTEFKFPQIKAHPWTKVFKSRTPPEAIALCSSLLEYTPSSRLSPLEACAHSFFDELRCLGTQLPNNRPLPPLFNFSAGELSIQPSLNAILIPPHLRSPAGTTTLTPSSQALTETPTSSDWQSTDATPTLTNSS

[15] = molecular target: Replication factor C subunit 5 (Homo sapiens) (UniProt P40937); experiment: Binding affinity to RFC5 in human NCI-H358 cells at 1 uM by mass spectrometry based pull down assay; type: cell-based
[16] = molecular target: Plectin (Homo sapiens) (UniProt Q15149); experiment: Binding affinity to PLEC in human NCI-H358 cells at 1 uM by mass spectrometry based pull down assay; type: cell-based
[17] = molecular target: TBC1 domain family member 15 (Homo sapiens) (UniProt Q8TC07); experiment: Binding affinity to TBC1D15 in human NCI-H358 cells at 1 uM by mass spectrometry based pull down assay; type: cell-based
[18] = molecular target: Serine hydroxymethyltransferase, mitochondrial (Homo sapiens) (UniProt P34897); experiment: Binding affinity to SHMT2 in human NCI-H358 cells at 1 uM by mass spectrometry based pull down assay; type: cell-based
[19] = molecular target: T1, 80S Ribosome (Homo sapiens); experiment: Binding affinity to RPL17 in human NCI-H23 cells at 1 uM by mass spectrometry based pull down assay; type: cell-based
[20] = molecular target: Ribosomal protein S6 kinase alpha-3 (Homo sapiens) (UniProt P51812); experiment: Binding affinity to RPS6KA3 in human NCI-H358 cells at 1 uM by mass spectrometry based pull down assay; type: cell-based
Ribosomal protein S6 kinase alpha-3 (Homo sapiens), sequence (P51812 whole entry): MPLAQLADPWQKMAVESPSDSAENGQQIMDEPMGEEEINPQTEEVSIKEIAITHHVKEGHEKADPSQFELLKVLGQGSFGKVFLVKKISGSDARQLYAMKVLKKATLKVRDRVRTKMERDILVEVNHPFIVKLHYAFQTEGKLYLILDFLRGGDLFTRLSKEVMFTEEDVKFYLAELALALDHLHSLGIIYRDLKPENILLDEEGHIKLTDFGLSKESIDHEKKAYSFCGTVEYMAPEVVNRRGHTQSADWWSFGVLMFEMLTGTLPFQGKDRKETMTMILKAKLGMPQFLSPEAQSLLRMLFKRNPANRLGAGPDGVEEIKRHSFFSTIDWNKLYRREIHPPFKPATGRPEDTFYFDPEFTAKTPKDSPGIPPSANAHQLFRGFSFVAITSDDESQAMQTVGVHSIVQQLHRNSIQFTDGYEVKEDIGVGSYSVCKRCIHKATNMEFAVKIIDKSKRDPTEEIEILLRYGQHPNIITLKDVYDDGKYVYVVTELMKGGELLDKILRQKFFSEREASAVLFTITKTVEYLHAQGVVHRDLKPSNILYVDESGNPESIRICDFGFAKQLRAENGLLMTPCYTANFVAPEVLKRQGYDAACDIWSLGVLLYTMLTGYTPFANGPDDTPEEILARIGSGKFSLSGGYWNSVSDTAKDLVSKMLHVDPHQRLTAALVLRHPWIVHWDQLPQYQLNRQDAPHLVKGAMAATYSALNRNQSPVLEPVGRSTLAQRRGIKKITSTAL

[21] = molecular target: AH receptor-interacting protein (Homo sapiens) (UniProt O00170); experiment: Binding affinity to AIP in human NCI-H23 cells at 1 uM by mass spectrometry based pull down assay; type: cell-based; method in brief: as §2
[22] = molecular target: Tensin-3 (Homo sapiens) (UniProt Q68CZ2); experiment: Binding affinity to TNS3 in human NCI-H358 cells at 1 uM by mass spectrometry based pull down assay; type: cell-based

Compound: COc1cc(O)c2c(c1)/C=C/C[C@H](O)[C@H](O)C(=O)/C=C\C[C@H](C)OC2=O
Activity [1]: 5.2%
Activity [2]: 0.55%
Activity [3]: 0%

Activity [4]: Active
Activity [5]: Active
Activity [6]: Active
Activity [7]: Active
Activity [8]: Active
Activity [9]: Active
Activity [10]: Active
Activity [11]: Active
Activity [12]: Active
Activity [13]: Active
Activity [14]: Active
Activity [15]: Active
Activity [16]: Active
Activity [17]: Active
Activity [18]: Active
Activity [19]: Active
Activity [20]: Active
Activity [21]: Active
Activity [22]: Active
Compound: C=CC(=O)Nc1ccccc1Nc1nc(Nc2ccc(N3CCN(CCOCCOCCOCCNC(=O)CCCC[C@@H]4SC[C@@H]5NC(=O)N[C@@H]54)CC3)cc2)ncc1Cl

Reference: ChEMBL document CHEMBL4118021, “Studies of TAK1-centered polypharmacology with novel covalent TAK1 inhibitors” (Bioorg Med Chem, 2017)
